Source: ChEMBL document CHEMBL1151798, “Monoacylglycerol lipase regulates 2-arachidonoylglycerol action and arachidonic acid levels” (Bioorg Med Chem Lett, 2008)
The source made the active and inactive calls. No cut-off for these calls is given here.

Columns and labels:
[1] = molecular target: Cannabinoid receptor 1 (Mus musculus) (UniProt P47746); test: Displacement of [3H]CP-55940 from mouse CB1 receptor expressed in HEK293 cells up to 100,000 nM; type: cell-based
[2] = molecular target: Cannabinoid receptor 1 (Mus musculus) (UniProt P47746); test: Displacement of [3H]CP-55940 from CB1 receptor in mouse brain at 100 nM; type: tissue-based
Cannabinoid receptor 1 = Cannabinoid receptor 1 (Mus musculus, UniProt P47746); test: Displacement of [3H]CP-55940 from CB1 receptor in mouse brain; type: tissue-based
Cannabinoid receptor 1, sequence (P47746 whole entry): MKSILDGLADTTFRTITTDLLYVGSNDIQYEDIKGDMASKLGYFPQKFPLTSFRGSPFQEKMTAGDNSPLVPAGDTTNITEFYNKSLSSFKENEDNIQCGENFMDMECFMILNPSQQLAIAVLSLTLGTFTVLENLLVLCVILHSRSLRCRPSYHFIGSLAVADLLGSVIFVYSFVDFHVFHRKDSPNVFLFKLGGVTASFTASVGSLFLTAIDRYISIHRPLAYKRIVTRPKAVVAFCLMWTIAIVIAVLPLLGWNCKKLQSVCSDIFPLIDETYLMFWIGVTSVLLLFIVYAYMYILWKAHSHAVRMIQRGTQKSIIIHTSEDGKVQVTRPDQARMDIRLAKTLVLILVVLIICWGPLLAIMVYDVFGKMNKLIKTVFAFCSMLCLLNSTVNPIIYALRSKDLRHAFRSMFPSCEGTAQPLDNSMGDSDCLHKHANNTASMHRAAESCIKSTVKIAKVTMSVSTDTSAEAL

[3] = molecular target: T1, Fatty-acid amide hydrolase 1 (Mus musculus, UniProt O08914); test: Inhibition of FAAH-mediated [3H]anandamide hydrolysis in mouse brain; type: tissue-based
T1 sequence (O08914 whole entry): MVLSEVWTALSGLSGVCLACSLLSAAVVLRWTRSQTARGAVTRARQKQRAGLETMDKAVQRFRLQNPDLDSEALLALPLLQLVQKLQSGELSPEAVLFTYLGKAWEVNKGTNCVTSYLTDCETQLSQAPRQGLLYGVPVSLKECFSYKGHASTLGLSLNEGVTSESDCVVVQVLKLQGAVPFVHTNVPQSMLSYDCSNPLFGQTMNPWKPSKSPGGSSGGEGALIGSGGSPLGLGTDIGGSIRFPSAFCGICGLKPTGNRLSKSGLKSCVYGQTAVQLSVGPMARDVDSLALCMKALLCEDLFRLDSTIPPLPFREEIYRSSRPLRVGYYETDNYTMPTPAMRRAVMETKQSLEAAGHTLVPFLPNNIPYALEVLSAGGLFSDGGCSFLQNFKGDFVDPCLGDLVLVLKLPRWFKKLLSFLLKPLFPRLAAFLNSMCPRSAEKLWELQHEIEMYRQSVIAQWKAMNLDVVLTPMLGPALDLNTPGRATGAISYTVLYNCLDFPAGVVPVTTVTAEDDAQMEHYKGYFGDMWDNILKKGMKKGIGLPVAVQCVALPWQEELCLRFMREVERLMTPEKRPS

Monoglyceride lipase = molecular target: T2, Monoglyceride lipase (Mus musculus, UniProt O35678); test: Inhibition of MAGL-mediated 2-arachidonoylglycerol hydrolysis in mouse brain; type: tissue-based
T2 sequence (O35678 whole entry): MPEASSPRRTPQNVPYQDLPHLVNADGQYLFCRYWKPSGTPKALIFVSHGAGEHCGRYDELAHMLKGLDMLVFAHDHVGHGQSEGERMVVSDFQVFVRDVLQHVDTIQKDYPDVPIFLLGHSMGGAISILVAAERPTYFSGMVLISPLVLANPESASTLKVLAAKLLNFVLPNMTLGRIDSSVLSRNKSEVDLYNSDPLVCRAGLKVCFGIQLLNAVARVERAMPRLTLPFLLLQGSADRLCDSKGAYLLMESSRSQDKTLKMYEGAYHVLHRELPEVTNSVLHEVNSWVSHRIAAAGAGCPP

Mus musculus [4] = test: Modulation of cataleptic behavior in Swiss-Webster mouse assessed as >10 sec latency along with flattened posture and open eyes at 10 mg/kg, ip by bar test; type: functional, organism-based; design: dose 10 mg/kg
Summary of the method: (§1)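 Mice were given an intraperitoneal dose of 10 or 100 mg/kg and scored for catalepsy by bar test. A cannabinoid response was a latency >10 s, plus a qualitatively flattened posture and remaining motionless with eyes open. n=3 mice per treatment group, mean ± S.D.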

Mus musculus [5] = test: Increase in Swiss-Webster mouse brain 2-arachidonoylglycerol level at 100 mg/kg, ip; type: functional, organism-based; design: dose 100 mg/kg
Summary of the method: (§2)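 Mice received single intraperitoneal doses (10 or 100 mg/kg). Brain levels of 2-AG and arachidonic acid were then measured. Values are mean ± S.D., n=3 mice per treatment group.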

Mus musculus [6] = test: Decrease in Swiss-Webster mouse brain arachidonic acid level at 100 mg/kg, ip; type: functional, organism-based; design: dose 100 mg/kg; summary of the method: as §2
Mus musculus [7] = test: Decrease in Swiss-Webster mouse brain arachidonic acid level at 10 mg/kg, ip; type: functional, organism-based; design: dose 10 mg/kg; summary of the method: as §2
Mus musculus [8] = test: Modulation of cataleptic behavior in Swiss-Webster mouse assessed as >10 sec latency along with flattened posture at 100 mg/kg, ip by bar test; type: functional, organism-based; design: dose 100 mg/kg; summary of the method: as §1
Mus musculus [9] = test: Increase in Swiss-Webster mouse brain 2-arachidonoylglycerol level at 10 mg/kg, ip; type: functional, organism-based; design: dose 10 mg/kg; summary of the method: as §2

Cannabinoid receptor 1 (Mus musculus), sequence (P47746 whole entry): as the sequence (P47746 whole entry) above

Question: Which Activity [1] does the source give for CCOP(=O)(OCC)Oc1nc(Cl)c(Cl)cc1Cl here?
Answer: inactive

Question: And the Bmax [2]?
Answer: 0.17 pmol/mg

Question: For CCOP(=O)(OCC)Oc1ccc([N+](=O)[O-])cc1 [PARAOXON], which IC50 (Cannabinoid receptor 1) is on record?
Answer: 1200 nM

Question: What about the IC50 [3] of the same compound?
Answer: 540 nM

Question: And the IC50 (Monoglyceride lipase)?
Answer: 2300 nM

Question: For CCCCCCCCCSP1(=O)OCc2ccccc2O1 (stereo not drawn), which IC50 [3] is on record?
Answer: 0.15 nM

Question: What about the IC50 (Monoglyceride lipase) of the same compound?
Answer: 0.31 nM

Question: Which results are given for CCCCCCCCCCCCP(=O)(Oc1ccc([N+](=O)[O-])cc1)OC(C)C (stereo not drawn)?
Answer: IC50 (Cannabinoid receptor 1): 12 nM; IC50 [3]: 3 nM; IC50 (Monoglyceride lipase): 0.28 nM

Question: Which results are given for CCCCCCCCCCCCS(=O)(=O)F [DODECANESULFONYL FLUORIDE]?
Answer: Activity (Mus musculus [4]): Active; Activity (Mus musculus [5]): Active; Activity (Mus musculus [6]): Active; Activity (Mus musculus [7]): Active; Activity (Mus musculus [8]): Active; Activity (Mus musculus [9]): Active; IC50 (Monoglyceride lipase): 200 nM

Question: Which results are given for CCCCCCCCS(=O)(=O)F?
Answer: Activity (Mus musculus [4]): Active; Activity (Mus musculus [5]): Active; Activity (Mus musculus [6]): Active; Activity (Mus musculus [7]): Active; Activity (Mus musculus [8]): Active; IC50 [3]: 1.9 nM; Activity (Mus musculus [9]): Active; IC50 (Monoglyceride lipase): 140 nM

Question: How did the Activity (Mus musculus [4]) turn out when CCCCCCCCCCCCP(=O)(OCC)Oc1ccc(C#N)cc1 (stereo not drawn) was run?
Answer: Active

Question: What about the Activity (Mus musculus [5]) of the same compound?
Answer: Active

Question: What about the Activity (Mus musculus [6]) of the same compound?
Answer: Active

Question: What about the IC50 (Cannabinoid receptor 1) of the same compound?
Answer: 4 nM

Question: What about the Activity (Mus musculus [7]) of the same compound?
Answer: Active

Question: What about the Activity (Mus musculus [8]) of the same compound?
Answer: Active

Question: And the IC50 [3]?
Answer: 12 nM

Question: And the Activity (Mus musculus [9])?
Answer: Active

Question: What about the IC50 (Monoglyceride lipase) of the same compound?
Answer: 0.07 nM

Question: Which Activity (Mus musculus [4]) does the source give for CCCCCCCCCCCCP(=O)(OCC)Oc1nc(Cl)c(Cl)cc1Cl (stereo not drawn) here?
Answer: inactive

Question: What about the Activity (Mus musculus [5]) of the same compound?
Answer: inactive

Question: What about the Activity (Mus musculus [6]) of the same compound?
Answer: inactive

Question: And the IC50 (Cannabinoid receptor 1)?
Answer: 14 nM

Question: And the Activity (Mus musculus [7])?
Answer: inactive

Question: And the Activity (Mus musculus [8])?
Answer: inactive

Question: What about the IC50 [3] of the same compound?
Answer: 42 nM

Question: And the Activity (Mus musculus [9])?
Answer: inactive

Question: What about the IC50 (Monoglyceride lipase) of the same compound?
Answer: 0.14 nM
